Series [1] can be described thus: Acute LD50 of compound was evaluated on L1210 leukemia in mice when administered intraperitoneally. Format: ADME, organism-based. The note with it: mouse, in vivo, ip. The procedure, abridged: (§1)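 Adult B6D2F1 mice were inoculated ip with 10^5 L1210 leukemia cells on day 0. Compound in olive oil (2-150 mg/kg, ip) was given on day 1 and repeated on days 5 and 9 only in mice without signs of toxicity. Mortality was monitored daily, with autopsy to separate leukemic from toxic deaths. Acute LD50 was determined graphically.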

In series [2] the test system is Mus musculus. The series is described as follows: Compound was tested for its antitumor activity on L1210 leukemia in mice at the dose of 50 mg/kg (i.p.); Not significant. Set-up: dose 50 mg/kg. Format: functional, organism-based.
Series [3] has as its system Mus musculus. The series is described as follows: Compound was tested for its antitumor activity on L1210 leukemia in mice at the dose of 8 mg/kg (i.p.); Not significant. Format: functional, organism-based. The arrangement: dose 8 mg/kg.
Series [4] concerns Mus musculus. In words: Compound was tested for its antitumor activity on L1210 leukemia in mice at the dose of 20 mg/kg (i.p.); Not significant. It counts as functional, organism-based. Set-up: dose 20 mg/kg.
Series [5] has as its system Mus musculus. The series is described as follows: Compound was tested for its antitumor activity on L1210 leukemia in mice at the dose of 3.2 mg/kg (i.p.); Not significant. Set-up: dose 3.2 mg/kg. It counts as functional, organism-based. The procedure, abridged:
(§2)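 B6D2F1 adult mice inoculated ip with 10^5 L1210 cells on day 0. Drug given ip in olive oil on day 1, repeated days 5 and 9 only in mice without toxicity signs. Daily mortality monitoring with autopsy to assign leukemic vs toxic death. Index I = T/C × 100 from median survival; active if I > 125 and Wilcoxon W test significant; ∞ means >50% cured.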

For series [6], the system named is Mus musculus. The series is described as follows: Compound was tested for its antitumor activity on L1210 leukemia in mice at the dose of 8 mg/kg (i.p.). Format: functional. The conditions noted are these: route intraperitoneal. An outline of the steps:
as §2

For series [7], the system named is Mus musculus. In words: Compound was tested for its antitumor activity on L1210 leukemia in mice at the dose of 20 mg/kg (i.p.); Toxic. It counts as functional, organism-based. Set-up: dose 20 mg/kg. An outline of the steps:
as §2

For series [8], the system named is Mus musculus. In words: Compound was tested for its antitumor activity on L1210 leukemia in mice at the dose of 3.2 mg/kg (i.p.). It counts as functional. The conditions noted are these: route intraperitoneal. An outline of the steps:
as §2

Series [9] is described as follows: Acute LD50 of compound was evaluated on L1210 leukemia in mice. Format: ADME, organism-based. The conditions noted are these: mouse, in vivo. The procedure, abridged:
as §1

Series [10] relates to Mus musculus. The series is described as follows: Compound was tested for its antitumor activity on L1210 leukemia in mice at the dose of 5 mg/kg (i.p.). It counts as functional. The note with it: route intraperitoneal. An outline of the steps: as §2
Series [11] has as its system Mus musculus. In words: Compound was tested for its antitumor activity on L1210 leukemia in mice at the dose of 60 mg/kg (i.p.); High percent value. The arrangement: dose 60 mg/kg. It counts as functional, organism-based. An outline of the steps:
as §2

Series [12] relates to Mus musculus. In words: Compound was tested for its antitumor activity on L1210 leukemia in mice at the dose of 90 mg/kg (i.p.); Toxic. Set-up: dose 90 mg/kg. It counts as functional, organism-based. The procedure, abridged: as §2
Series [13] has as its system Mus musculus. The series is described as follows: Compound was tested for its antitumor activity on L1210 leukemia in mice at the dose of 10 mg/kg (i.p.). It counts as functional. The note with it: route intraperitoneal. An outline of the steps: as §2
The test system of series [14] is Mus musculus. In words: Compound was tested for its antitumor activity on L1210 leukemia in mice at the dose of 10 mg/kg (i.p.); High percent value. It counts as functional, organism-based. Set-up: dose 10 mg/kg. An outline of the steps: as §2
The test system of series [15] is Mus musculus. The series is described as follows: Compound was tested for its antitumor activity on L1210 leukemia in mice at the dose of 20 mg/kg (i.p.). It counts as functional. The note with it: route intraperitoneal. The procedure, abridged:
as §2

For series [16], the system named is Mus musculus. The series is described as follows: Compound was tested for its antitumor activity on L1210 leukemia in mice at the dose of 2 mg/kg (i.p.). It counts as functional. The conditions noted are these: route intraperitoneal. The procedure, abridged: as §2
Series [17] relates to Mus musculus. The series is described as follows: Compound was tested for its antitumor activity on L1210 leukemia in mice at the dose of 2 mg/kg (i.p.); Not significant. Format: functional, organism-based. The arrangement: dose 2 mg/kg. An outline of the steps:
as §2

In series [18] the test system is Mus musculus. The series is described as follows: Compound was tested for its antitumor activity on L1210 leukemia in mice at the dose of 30 mg/kg (i.p.); High percent value. It counts as functional, organism-based. The arrangement: dose 30 mg/kg. An outline of the steps:
as §2

Series [19] has as its system Mus musculus. The series is described as follows: Compound was tested for its antitumor activity on L1210 leukemia in mice at the dose of 30 mg/kg (i.p.); Toxic. Format: functional, organism-based. Set-up: dose 30 mg/kg. The procedure, abridged:
as §2

Series [20] deals with Mus musculus. The series is described as follows: Compound was tested for its antitumor activity on L1210 leukemia in mice at the dose of 20 mg/kg (i.p.); High percent value. Format: functional, organism-based. The arrangement: dose 20 mg/kg. An outline of the steps: as §2

Where “and” joins values, the source holds several entries; their conditions need not be identical. Equal values may be shown once. Calls of active or inactive are those of the source.

In the case of `CN(N=O)C(=O)ON1C(=O)CCC1=O`, the LD50 in series [1] amounted to 115 mg/kg. Moreover, the T/C result in the series with Mus musculus [2], with Mus musculus [3] and in the series with Mus musculus [4] was “inactive” throughout.
Take `O=NN(CCCl)C(=O)Oc1ccc([N+](=O)[O-])cc1`: the LD50 in [1] was 17 mg/kg. For the same molecule, the T/C result in the series with Mus musculus [3] and with Mus musculus [5] was “inactive” each time.
In turn, `O=NN(CCCl)C(=O)ON1C(=O)CCC1=O` yielded a 50% lethal dose (LD50) in series [1] of 36 mg/kg. Moreover, the results for the T/C in the series on Mus musculus [6], in the series on Mus musculus [7] and with Mus musculus [8] were 137%, “Toxic” and 125%, respectively.
As for `O=NN(CCCl)C(=O)NCCSSCCNC(=O)N(CCCl)N=O` [DITIOMUSTINE], the LD50 in [9] worked out at 75 mg/kg; in series [1], 28 mg/kg. In addition, the T/C with Mus musculus [10] was 212% and 133%; with Mus musculus [11], “High percent value”; in the series on Mus musculus [12], “Toxic”; with Mus musculus [13], 151%; with Mus musculus [14], “High percent value”; with Mus musculus [15], 228%. For the same molecule, the T/C in the series with Mus musculus [16] is 111%; in the series with Mus musculus [18], “High percent value”; in the series with Mus musculus [19], “Toxic”; with Mus musculus [20] it was “High percent value”. Also, in the series with Mus musculus [17], the T/C result is “inactive”.

The values are drawn from ChEMBL document CHEMBL1122009, “Activated N-nitrosocarbamates for regioselective synthesis of N-nitrosoureas” (J Med Chem, 1982).
